Assay results as given in ChEMBL document CHEMBL1122688, “Antimycotic azoles. 7. Synthesis and antifungal properties of a series of novel triazol-3-ones” (1984).

What was measured:
[1] = system: Aspergillus fumigatus; assay: In vitro antifungal activity against Aspergillus fumigatus; assay type: functional
Procedure, shortened: (§1)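 Fungal growth-inhibition screen (Godefroi method) against dermatophytes, yeasts, moulds and other fungi. The value is the lowest concentration (µg/mL) giving total inhibition of growth, tested up to 100 µg/mL.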

[2] = system: Candida albicans; assay: In vitro antifungal activity against Candida albicans; assay type: functional; procedure, shortened: as §1
[3] = system: Candida tropicalis; assay: In vitro antifungal activity against Candida tropicalis; assay type: functional; procedure, shortened: as §1
[4] = system: Cryptococcus neoformans; assay: In vitro antifungal activity against Cryptococcus neoformans; assay type: functional; procedure, shortened: as §1
[5] = system: Microsporum canis; assay: In vitro antifungal activity against Microsporum canis; assay type: functional; procedure, shortened: as §1
[6] = In vitro antifungal activity against Mucor sp; assay type: functional; procedure, shortened: as §1
[7] = system: Phialophora verrucosa; assay: In vitro antifungal activity against Phialophora verrucosa; assay type: functional; procedure, shortened: as §1
[8] = system: Saprolegnia; assay: In vitro antifungal activity against Saprolegnia sp; assay type: functional; procedure, shortened: as §1
[9] = system: Sporothrix schenckii; assay: In vitro antifungal activity against Sporothrix schenck ii; assay type: functional; procedure, shortened: as §1
[10] = system: Trichophyton benhamiae; assay: In vitro antifungal activity against Trichophyton mentagrophytes; assay type: functional, Arthroderma benhamiae; procedure, shortened: as §1
[11] = system: Trichophyton rubrum; assay: In vitro antifungal activity against Trichophyton rubrum; assay type: functional; procedure, shortened: as §1
[12] = In vivo activity against vaginal candidoses in rats, measured as the ratio of animals cured/animals infected (C/I) at dose 0.63 mg/kg; C/I = 0/2; assay type: functional
[13] = In vivo activity against vaginal candidoses in rats, measured as the ratio of animals cured/animals infected (C/I) at dose 2.5 mg/kg; C/I = 1/4; assay type: functional
[14] = In vivo activity against microsporosis guinea pig, measured as the ratio of animals cured/animals infected (C/I) at dose 10 mg/kg; C/I = 1/4; assay type: functional
[15] = In vivo activity against vaginal candidoses in rats, measured as the ratio of animals cured/animals infected (C/I) at dose 2.5 mg/kg; C/I = 1/2; assay type: functional
[16] = In vivo activity against microsporosis guinea pig, measured as the ratio of animals cured/animals infected (C/I) at dose 20 mg/kg; C/I = 2/2; assay type: functional
[17] = In vivo activity against microsporosis guinea pig, measured as the ratio of animals cured/animals infected (C/I) at dose 10 mg/kg; C/I = 0/2; assay type: functional
[18] = In vivo activity against vaginal candidoses in rats, measured as the ratio of animals cured/animals infected (C/I) at dose 2.5 mg/kg; C/I = 0/2; assay type: functional
[19] = In vivo activity against vaginal candidoses in rats, measured as the ratio of animals cured/animals infected (C/I) at dose 10 mg/kg; C/I = 3/4; assay type: functional
[20] = system: Rattus norvegicus; assay: In vivo activity against vaginal candidoses in rats, measured as the ratio of animals cured/animals infected (C/I) at dose 1.25 mg/kg; C/I = 5/6; assay type: functional
[21] = In vivo activity against microsporosis guinea pig, measured as the ratio of animals cured/animals infected (C/I) at dose 10 mg/kg; C/I = 1/8; assay type: functional
[22] = In vivo activity against microsporosis guinea pig, measured as the ratio of animals cured/animals infected (C/I) at dose 2.5 mg/kg; C/I = 0/2; assay type: functional
[23] = In vivo activity against microsporosis guinea pig, measured as the ratio of animals cured/animals infected (C/I) at dose 1.25 mg/kg; C/I = 0/2; assay type: functional
[24] = In vivo activity against vaginal candidoses in rats, measured as the ratio of animals cured/animals infected (C/I) at dose 2.5 mg/kg; C/I = 4/6; assay type: functional
[25] = In vivo activity against vaginal candidoses in rats, measured as the ratio of animals cured/animals infected (C/I) at dose 0.63 mg/kg; C/I = 4/8; assay type: functional
[26] = In vivo activity against vaginal candidoses in rats, measured as the ratio of animals cured/animals infected (C/I) at dose 10 mg/kg; C/I = 2/2; assay type: functional
[27] = In vivo activity against microsporosis guinea pig, measured as the ratio of animals cured/animals infected (C/I) at dose 20 mg/kg; 0/2; assay type: functional
[28] = In vivo activity against vaginal candidoses in rats, measured as the ratio of animals cured/animals infected (C/I) at dose 2.5 mg/kg; 0/2; assay type: functional
[29] = In vivo activity against vaginal candidoses in rats, measured as the ratio of animals cured/animals infected (C/I) at dose 10 mg/kg; 1/2; assay type: functional

Row | Structure (SMILES) | Inhibition [1] | Inhibition [2] | Inhibition [3] | Inhibition [4] | Inhibition [5] | Inhibition [6] | Inhibition [7] | Inhibition [8] | Inhibition [9] | Inhibition [10] | Inhibition [11] | also measured
1 | CCCn1nc(C)n(-c2ccc(N3CCN(c4ccc(OC[C@@H]5COC(Cn6cncn6)(c6ccc(Cl)cc6Cl)O5)cc4)CC3)cc2)c1=O (stereo partly drawn) | >100 µg/mL | 100 µg/mL | 100 µg/mL | 100 µg/mL | >100 µg/mL | >100 µg/mL | >100 µg/mL | >100 µg/mL | >100 µg/mL | 1 µg/mL | >100 µg/mL | C/I ratio [12]: 0; C/I ratio [13]: 1
2 | CCCn1nc(CC)n(-c2ccc(N3CCN(c4ccc(OC[C@@H]5COC(Cn6ccnc6)(c6ccc(Cl)cc6Cl)O5)cc4)CC3)cc2)c1=O (stereo partly drawn) | >100 µg/mL | 100 µg/mL | 10 µg/mL | >100 µg/mL | >100 µg/mL | >100 µg/mL | >100 µg/mL | >100 µg/mL | >100 µg/mL | 10 µg/mL | 100 µg/mL | C/I ratio [14]: 1; C/I ratio [15]: 1
3 | Cc1nn(C)c(=O)n1-c1ccc(N2CCN(c3ccc(OC[C@@H]4COC(Cn5ccnc5)(c5ccc(Cl)cc5Cl)O4)cc3)CC2)cc1 (stereo partly drawn) | 100 µg/mL | 100 µg/mL | > 100 µg/mL | >100 µg/mL | 100 µg/mL | >100 µg/mL | >100 µg/mL | >100 µg/mL | >100 µg/mL | 10 µg/mL | 100 µg/mL | C/I ratio [16]: 2; C/I ratio [17]: 0; C/I ratio [18]: 0; C/I ratio [19]: 0.75
4 | Cn1ncn(-c2ccc(N3CCN(c4ccc(OC[C@@H]5COC(Cn6cncn6)(c6ccc(Cl)cc6Cl)O5)cc4)CC3)cc2)c1=O (stereo partly drawn) | >100 µg/mL | 100 µg/mL | 10 µg/mL | 100 µg/mL | >100 µg/mL | >100 µg/mL | 100 µg/mL | >100 µg/mL | >100 µg/mL | 1 µg/mL | 10 µg/mL | C/I ratio [20]: 5; C/I ratio [21]: 1; C/I ratio [22]: 0; C/I ratio [23]: 0; C/I ratio [24]: 4; C/I ratio [25]: 0.5; C/I ratio [26]: 1
5 | CC(=O)N1CCN(c2ccc(OC[C@@H]3COC(Cn4cncn4)(c4ccc(Cl)cc4Cl)O3)cc2)CC1 (stereo partly drawn) | – | – | – | – | 100 µg/mL | – | – | – | – | – | – | C/I ratio [27]: 0; C/I ratio [28]: 0; C/I ratio [29]: 1
